In the array DNA melting data of Ke et al. (doi:10.1101/2024.01.08.574731) one finds folding enthalpy and Tm data, which are given here for 36 sequences.

Series [1] in a line: folding enthalpy; higher = less favourable; fluorescence melt of hairpins on a sequencing array, two-state fit. The conditions noted are these: sodium 0.088 M. The essentials:
(§1)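 Cy3 fluorescence of library hairpins on a sequenced MiSeq flow cell, with annealed Cy3 and quencher oligos, was imaged in 50 mM Na-HEPES pH 8.0, 25 mM NaCl in 2.5 °C steps up to 60 °C. Signals were normalised to pre-quench Cy3 and to control variants. Melting temperature and folding enthalpy came from bootstrapped two-state fits, inverse-variance combined over four replicates. Fitted temperatures were raised by 9.35 °C to match UV melts.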

The nature of series [2]: melting temperature; fluorescence melt of hairpins on a sequencing array, two-state fit, raised by 9.35 °C to match UV melts. The conditions noted are these: sodium 0.088 M. The gist of the method:
as §1

Turning to GTATGGACGAAAGTCTAC (((..(((....)))))), the folding enthalpy in series [1] was -10.9 kcal/mol. Besides, in series [2], the Tm turned out to be 29.2 °C.

As to GTATGGCGAAAGCCGTAC (((.(((....))).))), the folding enthalpy in series [1] was -25.9 kcal/mol. Moreover, the Tm in series [2] was found to be 56.9 °C.

On to GTATGGGAAACCATAC ((((((....)))))), for which, in series [1], the folding enthalpy was -36.9 kcal/mol. In addition, the Tm in series [2] worked out at 50.8 °C.

GTATGGGGAAACCCATAC (((((((....))))))): in series [1], the folding enthalpy is -33.5 kcal/mol. Further, the Tm in series [2] turned out to be 59 °C.

On to GTATGTCGAAAGACGTAC (((.(((....))).))), for which, in series [1], the folding enthalpy is -24.8 kcal/mol. The Tm in series [2] was determined as 52.8 °C.

GTATGTCGAAAGACTTAC (((.(((....))).))): the folding enthalpy in series [1] was -25.1 kcal/mol. Further, the Tm in series [2] amounted to 45.5 °C.

With GTATGTGGAAACACGTAC (((.(((....))).))), the folding enthalpy in series [1] was -29.3 kcal/mol. Further, the Tm in series [2] was determined as 47.1 °C.

In the case of GTATTACGAAAGTATAC (((.(((....)))))), the folding enthalpy in series [1] was -18.1 kcal/mol. The Tm in series [2] was 32.5 °C.

Turning to GTATTAGGAAACCAATAC (((((.(....).))))), the folding enthalpy in series [1] is -14.2 kcal/mol. Also, in series [2], the Tm came out at 25.9 °C.

Regarding GTATTCGAAAGAAGTAC ((((((....))).))), the folding enthalpy in series [1] is -8.84 kcal/mol. Besides, the Tm in series [2] was determined as 24.9 °C.

Take GTATTCGCGAAAGCGTAC (((..(((....)))))): the folding enthalpy in series [1] is -8 kcal/mol. The Tm in series [2] was found to be 23.4 °C.

As to GTATTGGAAACAATAC ((((((....)))))), in series [1], the folding enthalpy is -26.9 kcal/mol. Further, the Tm in series [2] came to 46.5 °C.

Regarding GTATTGGGAAACCAATGC (.(((((....))))).), the folding enthalpy in series [1] is -26.9 kcal/mol. Moreover, the Tm in series [2] stood at 44.3 °C.

As for GTATTGGGAAACCAGTAC (((.(((....))).))), the folding enthalpy in series [1] was -27.3 kcal/mol. Besides, in series [2], the Tm came out at 40 °C.

Regarding GTATTTCGAAAGAACTAC (((.(((....))).))), the folding enthalpy in series [1] is -19.2 kcal/mol. In addition, in series [2], the Tm came out at 31.7 °C.

For the sequence GTATTTCGAAAGAATTAC (((.(((....))).))), the folding enthalpy in series [1] was -28.3 kcal/mol. Besides, the Tm in series [2] is 33.3 °C.

Consider GTCAAAGGAAACCTTGAC (((((.(....).))))), for which the folding enthalpy in series [1] was -26.9 kcal/mol. Also, the Tm in series [2] worked out at 38.2 °C.

Consider GTCAAAGGAAACTTTGAC (((((((....))))))), for which the folding enthalpy in series [1] was -44.9 kcal/mol. Further, the Tm in series [2] was 55.8 °C.

Regarding GTCAACCCGAAAGGGGAC (((..(((....)))))), the folding enthalpy in series [1] was -15 kcal/mol. For the same sequence, the Tm in series [2] turned out to be 41.8 °C.

For the sequence GTCAACGGAAACGTTGGC (.(((((....))))).), the folding enthalpy in series [1] is -32.5 kcal/mol. Besides, the Tm in series [2] came to 54.9 °C.

Turning to GTCAAGCGAAAGCTCGAC (((.(((....))).))), in series [1], the folding enthalpy was -30.3 kcal/mol. Further, the Tm in series [2] came to 49.7 °C.

As for GTCAAGGAAACTTGAC ((((((....)))))), the folding enthalpy in series [1] was -29.6 kcal/mol. Besides, in series [2], the Tm was 53.5 °C.

With GTCAAGGCGAAAGCCGAC (((..(((....)))))), the folding enthalpy in series [1] is -10.2 kcal/mol. Moreover, the Tm in series [2] was determined as 48.1 °C.

For GTCAAGGGAAACCTTGAC (((((((....))))))), in series [1], the folding enthalpy is -47.2 kcal/mol. In series [2], the Tm worked out at 58 °C.

In the case of GTCAAGGGAAACCTTGGC (.(((((....))))).), in series [1], the folding enthalpy is -33.1 kcal/mol. In addition, the Tm in series [2] was found to be 49.4 °C.

GTCAATGCGAAAGCAGAC (((..(((....)))))): the folding enthalpy in series [1] is -16.3 kcal/mol. Besides, in series [2], the Tm was 39.1 °C.

In the case of GTCAATGGAAACACTGAC ((((.((....)).)))), in series [1], the folding enthalpy is -22.1 kcal/mol. The Tm in series [2] is 34.5 °C.

As for GTCAATGGAAACATCGAC (((.(((....))).))), the folding enthalpy in series [1] was -33.1 kcal/mol. Also, the Tm in series [2] is 33.3 °C.

For GTCACACGAAAGTGGAC (((.(((....)))))), the folding enthalpy in series [1] was -18.7 kcal/mol. Also, in series [2], the Tm turned out to be 48.6 °C.

For GTCACAGGAAACTACGAC (((..((....))..))), the folding enthalpy in series [1] was -21.8 kcal/mol. The Tm in series [2] was found to be 28.4 °C.

For GTCACCCGAAAGGGAGAC (((.(((....))).))), the folding enthalpy in series [1] is -33.6 kcal/mol. In addition, the Tm in series [2] came to 57.2 °C.

GTCACCGAAAGGTACGAC ((((((....)))..))): the folding enthalpy in series [1] is -18 kcal/mol. Besides, in series [2], the Tm was determined as 41.2 °C.

For GTCACCGAAAGGTATGAC ((((((....)))..))), the folding enthalpy in series [1] was -20.2 kcal/mol. The Tm in series [2] was determined as 40.1 °C.

Consider GTCACCGAAAGGTCCGAC ((((((....)))..))), for which the folding enthalpy in series [1] is -11.2 kcal/mol. Besides, the Tm in series [2] worked out at 31.1 °C.

In the case of GTCACCGAAAGGTCTGAC ((((((....)))..))), the folding enthalpy in series [1] was -15.2 kcal/mol. Further, the Tm in series [2] stood at 33.7 °C.

GTCACCGAAAGGTGGAC ((((((....))).))): in series [1], the folding enthalpy was -14.1 kcal/mol. Moreover, in series [2], the Tm is 54.2 °C.
